Here are results for three compounds from BindingDB's records for doi:10.1016/j.ejmech.2013.12.052 (Jaypee University of Information Technology, 2014).

Structures are written as SMILES.

The target in this experiment is T1, Inhibitor of nuclear factor kappa-B kinase subunit beta (Homo sapiens, UniProt O14920).
T1 sequence (O14920 whole entry): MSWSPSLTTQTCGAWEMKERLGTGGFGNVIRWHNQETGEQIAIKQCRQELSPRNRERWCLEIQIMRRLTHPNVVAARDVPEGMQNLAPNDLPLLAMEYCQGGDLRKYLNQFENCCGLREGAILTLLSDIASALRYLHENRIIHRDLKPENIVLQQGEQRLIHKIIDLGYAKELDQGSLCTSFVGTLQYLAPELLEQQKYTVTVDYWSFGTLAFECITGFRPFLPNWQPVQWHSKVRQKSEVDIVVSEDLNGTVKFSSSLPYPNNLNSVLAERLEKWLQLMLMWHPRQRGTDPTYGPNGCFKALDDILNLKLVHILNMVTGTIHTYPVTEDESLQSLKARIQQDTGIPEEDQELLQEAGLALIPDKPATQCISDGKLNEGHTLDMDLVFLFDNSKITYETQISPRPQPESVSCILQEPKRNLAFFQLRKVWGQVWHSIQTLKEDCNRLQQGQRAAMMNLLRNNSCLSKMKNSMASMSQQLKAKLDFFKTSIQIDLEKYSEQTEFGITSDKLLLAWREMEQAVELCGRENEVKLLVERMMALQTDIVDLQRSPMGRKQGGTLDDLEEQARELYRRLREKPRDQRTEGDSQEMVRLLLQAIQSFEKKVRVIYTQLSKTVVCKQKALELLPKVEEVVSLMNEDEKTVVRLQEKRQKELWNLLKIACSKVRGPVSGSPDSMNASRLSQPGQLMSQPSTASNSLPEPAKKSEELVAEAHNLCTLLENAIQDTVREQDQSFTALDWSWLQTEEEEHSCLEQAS
Nature of the experiment: Inhibition of FLAG-tagged human recombinant IKKbeta phosphorylation expressed in baculovirus infected insect Sf9 cells after 1 hr by luminescence assay. The method in brief: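 Reaction run 1 h at room temperature in 25 mmol/l HEPES pH 7.5, 10 mmol/l Mg acetate, DTT, 0.01% BSA and 0.01% Tween20, with 500 nmol ATP and GST-IκBα substrate. Kinase-Glo added, 10 min, luminescence from remaining ATP measured.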

For the compound `C/C=C(\C)C(=O)O[C@@H]1CC(C)(C)C[C@H]2C3=CC[C@@H]4[C@@]5(C)CC[C@H](O)C(C)(C)[C@@H]5CC[C@@]4(C)[C@]3(C)CC[C@@]12C(=O)O`, the IC50 (commonly the point on the concentration scale where inhibition reaches its midpoint) worked out at 2.62 µM.
The result for `CC(C)=CC(=O)O[C@@H]1CC(C)(C)C[C@H]2C3=CC[C@@H]4[C@@]5(C)CC[C@H](OC(=O)/C=C/c6ccccc6)C(C)(C)[C@@H]5CC[C@@]4(C)[C@]3(C)CC[C@@]12C(=O)O` reads 0.94 µM; that for `C/C=C(\C)C(=O)O[C@@H]1CC(C)(C)C[C@H]2C3=CC[C@@H]4[C@@]5(C)CC[C@H](OC(=O)/C=C/c6ccccc6)C(C)(C)[C@@H]5CC[C@@]4(C)[C@]3(C)CC[C@@]12C(=O)O`, 1.2 µM.
